Source: ChEMBL document CHEMBL1138520, “Molecular and conformational determinants of pituitary adenylate cyclase-activating polypeptide (PACAP) for activation of the PAC1 receptor” (J Med Chem, 2009)
pEC50, pIC50: −log10 of the molar value. Where a SMILES comes first, the peptide text is derived from it.

Assays:
[1] = molecular target: T1, Pituitary adenylate cyclase-activating polypeptide type I receptor (Homo sapiens, UniProt P41586); experiment: Agonist activity at human recombinant PAC1 receptor expressed in CHO cells assessed as PACAP38-induced calcium mobilization by FLIPR assay; type: functional, cell-based
Procedure, shortened: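 CHO cells stably expressing recombinant human PAC1, plated 24 h before assay, loaded with fluo-4 AM for 60 min at 37 °C in the dark, then rinsed into HBSS for 15 min at 37 °C. EC50 and efficacy came from nonlinear regression; 4-10 independent assays in duplicate.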
Target sequence in this assay (P41586 whole entry): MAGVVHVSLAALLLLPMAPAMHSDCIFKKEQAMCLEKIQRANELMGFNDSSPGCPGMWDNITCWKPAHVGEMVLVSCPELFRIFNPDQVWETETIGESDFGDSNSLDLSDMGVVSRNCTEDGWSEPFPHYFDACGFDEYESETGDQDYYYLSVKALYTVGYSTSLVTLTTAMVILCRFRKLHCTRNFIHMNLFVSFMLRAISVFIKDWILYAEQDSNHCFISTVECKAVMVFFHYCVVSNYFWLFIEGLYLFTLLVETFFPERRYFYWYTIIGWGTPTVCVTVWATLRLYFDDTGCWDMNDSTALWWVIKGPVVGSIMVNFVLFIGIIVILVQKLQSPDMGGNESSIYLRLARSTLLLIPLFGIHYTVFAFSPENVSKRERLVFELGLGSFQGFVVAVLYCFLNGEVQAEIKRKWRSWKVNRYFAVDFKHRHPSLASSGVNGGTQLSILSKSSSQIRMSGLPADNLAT

[2] = molecular target: T1, Pituitary adenylate cyclase-activating polypeptide type I receptor; experiment: Agonist activity at human recombinant PAC1 receptor expressed in CHO cells assessed as PACAP38-induced calcium mobilization by FLIPR assay relative to PACAP38; type: functional, cell-based
Procedure, shortened: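 CHO cells stably expressing recombinant human PAC1, plated 24 h before assay, loaded with fluo-4 AM for 60 min at 37 °C in the dark, then rinsed into HBSS for 15 min at 37 °C. Peptide was added 18 s into a 150 s read (ex 480/em 525 nm), at final concentrations of 1 × 10-12 to 1 × 10^-5 M. Response was normalised to 1 × 10^-5 M PACAP38 on each plate. EC50 and efficacy came from nonlinear regression; 4-10 independent assays in duplicate.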
Target sequence in this assay (P41586 21-468 limits assumed): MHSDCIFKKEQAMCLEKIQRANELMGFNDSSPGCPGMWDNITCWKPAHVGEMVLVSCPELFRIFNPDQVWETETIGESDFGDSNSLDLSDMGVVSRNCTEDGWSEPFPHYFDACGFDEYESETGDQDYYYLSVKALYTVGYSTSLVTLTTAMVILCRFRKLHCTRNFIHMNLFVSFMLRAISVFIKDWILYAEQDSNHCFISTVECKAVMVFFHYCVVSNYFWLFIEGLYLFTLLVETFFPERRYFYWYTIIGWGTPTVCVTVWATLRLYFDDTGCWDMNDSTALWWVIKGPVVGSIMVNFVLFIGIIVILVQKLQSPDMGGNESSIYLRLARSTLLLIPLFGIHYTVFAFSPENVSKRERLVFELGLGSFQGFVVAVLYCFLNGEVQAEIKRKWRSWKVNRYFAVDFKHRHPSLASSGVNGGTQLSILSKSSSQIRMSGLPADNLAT

[3] = molecular target: T1, Pituitary adenylate cyclase-activating polypeptide type I receptor; experiment: Displacement of [125I]Ac-PACAP27 from human recombinant PAC1 receptor expressed in CHO cells by gamma- counter; type: cell-based
Target sequence in this assay (P41586 whole entry): as the sequence (P41586 whole entry) above

| SMILES | pEC50 [1] | Emax [2] [%] | pIC50 [3] |
| --- | --- | --- | --- |
| CSCC[C@H](NC(=O)[C@H](CCC(N)=O)NC(=O)[C@H](CCCCN)NC(=O)[C@H](CCCNC(=N)N)NC(=O)[C@H](Cc1ccc(O)cc1)NC(=O)[C@H](CCCNC(=N)N)NC(=O)[C@H](CO)NC(=O)[C@H](Cc1ccc(O)cc1)NC(=O)[C@H](CO)NC(=O)[C@H](CC(=O)O)NC(=O)[C@@H](NC(=O)[C@H](Cc1ccccc1)NC(=O)[C@H](C)NC(=O)CNC(=O)[C@H](CC(=O)O)NC(=O)[C@H](CO)NC(=O)[C@@H](N)Cc1cnc[nH]1)[C@@H](C)O)C(=O)N[C@@H](C)C(=O)N[C@H](C(=O)N[C@@H](CCCCN)C(=O)N[C@@H](CCCCN)C(=O)N[C@@H](Cc1ccc(O)cc1)C(=O)N[C@@H](CC(C)C)C(=O)N[C@@H](C)C(=O)N[C@@H](C)C(=O)N[C@H](C(=O)N[C@@H](CC(C)C)C(=O)NCC(=O)N[C@@H](CCCCN)C(=O)N[C@@H](CCCNC(=N)N)C(=O)N[C@@H](Cc1ccc(O)cc1)C(=O)N[C@@H](CCCCN)C(=O)N[C@@H](CCC(N)=O)C(=O)N[C@@H](CCCNC(=N)N)C(=O)N[C@H](C(=O)N[C@@H](CCCCN)C(=O)N[C@@H](CC(N)=O)C(=O)N[C@@H](CCCCN)C(N)=O)C(C)C)C(C)C)C(C)C (H-HSDGAFTDSYSRYRKQMAVKKYLAAVLGKRYKQRVKNK-NH2) | 8.02 | 88.3 | 7.46 |
| CSCC[C@H](NC(=O)[C@H](CCC(N)=O)NC(=O)[C@H](CCCCN)NC(=O)[C@H](CCCNC(=N)N)NC(=O)[C@H](Cc1ccc(O)cc1)NC(=O)[C@H](CCCNC(=N)N)NC(=O)[C@H](CO)NC(=O)[C@H](Cc1ccc(O)cc1)NC(=O)[C@H](CO)NC(=O)[C@H](CC(=O)O)NC(=O)[C@@H](NC(=O)[C@H](Cc1ccccc1)NC(=O)[C@H](C)NC(=O)CNC(=O)[C@H](CC(=O)O)NC(=O)[C@H](CO)NC(=O)[C@@H](N)Cc1cnc[nH]1)[C@@H](C)O)C(=O)N[C@@H](C)C(=O)N[C@H](C(=O)N[C@@H](CCCCN)C(=O)N[C@@H](CCCCN)C(=O)N[C@@H](Cc1ccc(O)cc1)C(=O)N[C@@H](CC(C)C)C(=O)N[C@@H](C)C(=O)N[C@@H](C)C(=O)N[C@H](C(=O)N[C@@H](CC(C)C)C(N)=O)C(C)C)C(C)C | 7.40 | 99.2 | 7.22 |
| CC[C@H](C)[C@H](NC(=O)C(C)(C)NC(=O)[C@H](CC(=O)O)NC(=O)[C@H](CO)NC(=O)[C@@H](N)Cc1cnc[nH]1)C(=O)N[C@@H](Cc1ccccc1)C(=O)N[C@H](C(=O)N[C@@H](CC(=O)O)C(=O)N[C@@H](CO)C(=O)N[C@@H](Cc1ccc(O)cc1)C(=O)N[C@@H](CO)C(=O)N[C@@H](CCCNC(=N)N)C(=O)N[C@@H](Cc1ccc(O)cc1)C(=O)N[C@@H](CCCNC(=N)N)C(=O)N[C@@H](CCCCN)C(=O)N[C@@H](CCC(N)=O)C(=O)N[C@@H](CCSC)C(=O)N[C@@H](C)C(=O)N[C@H](C(=O)N[C@@H](CCCCN)C(=O)N[C@@H](CCCCN)C(=O)N[C@@H](Cc1ccc(O)cc1)C(=O)N[C@@H](CC(C)C)C(=O)N[C@@H](C)C(=O)N[C@@H](C)C(=O)N[C@H](C(=O)N[C@@H](CC(C)C)C(N)=O)C(C)C)C(C)C)[C@@H](C)O | 7.31 | 90.2 | 7.29 |
| CSCC[C@H](NC(=O)[C@H](CCC(N)=O)NC(=O)[C@H](CCCCN)NC(=O)[C@H](CCCNC(=N)N)NC(=O)[C@H](Cc1ccc(O)cc1)NC(=O)[C@H](CCCNC(=N)N)NC(=O)[C@H](CO)NC(=O)[C@H](Cc1ccc(O)cc1)NC(=O)[C@H](CO)NC(=O)[C@H](CC(=O)O)NC(=O)[C@@H](NC(=O)[C@H](Cc1ccccc1)NC(=O)[C@H](CC(C)C)N1CC[C@H](NC(=O)[C@H](CC(=O)O)NC(=O)[C@H](CO)NC(=O)[C@@H](N)Cc2cnc[nH]2)C1=O)[C@@H](C)O)C(=O)N[C@@H](C)C(=O)N[C@H](C(=O)N[C@@H](CCCCN)C(=O)N[C@@H](CCCCN)C(=O)N[C@@H](Cc1ccc(O)cc1)C(=O)N[C@@H](CC(C)C)C(=O)N[C@@H](C)C(=O)N[C@@H](C)C(=O)N[C@H](C(=O)N[C@@H](CC(C)C)C(N)=O)C(C)C)C(C)C | 5.99 | 54.1 | 5.70 |
| CC[C@H](C)[C@H](NC(=O)CNC(=O)[C@H](CC(=O)O)NC(=O)[C@H](CO)NC(=O)[C@@H](N)Cc1cnc[nH]1)C(=O)N1Cc2ccccc2CC1C(=O)N[C@H](C(=O)N[C@@H](CC(=O)O)C(=O)N[C@@H](CO)C(=O)N[C@@H](Cc1ccc(O)cc1)C(=O)N[C@@H](CO)C(=O)N[C@@H](CCCNC(=N)N)C(=O)N[C@@H](Cc1ccc(O)cc1)C(=O)N[C@@H](CCCNC(=N)N)C(=O)N[C@@H](CCCCN)C(=O)N[C@@H](CCC(N)=O)C(=O)N[C@@H](CCSC)C(=O)N[C@@H](C)C(=O)N[C@H](C(=O)N[C@@H](CCCCN)C(=O)N[C@@H](CCCCN)C(=O)N[C@@H](Cc1ccc(O)cc1)C(=O)N[C@@H](CC(C)C)C(=O)N[C@@H](C)C(=O)N[C@@H](C)C(=O)N[C@H](C(=O)N[C@@H](CC(C)C)C(N)=O)C(C)C)C(C)C)[C@@H](C)O (some centres undefined) | 6.25 | 65.9 | 5.66 |
| CC[C@H](C)[C@H](NC(=O)CNC(=O)[C@H](CC(=O)O)NC(=O)[C@H](CO)NC(=O)[C@H](N)Cc1cnc[nH]1)C(=O)N[C@@H](Cc1ccccc1)C(=O)N[C@H](C(=O)N[C@@H](CC(=O)O)C(=O)N[C@@H](CO)C(=O)N[C@@H](Cc1ccc(O)cc1)C(=O)N[C@@H](CO)C(=O)N[C@@H](CCCNC(=N)N)C(=O)N[C@@H](Cc1ccc(O)cc1)C(=O)N[C@@H](CCCNC(=N)N)C(=O)N[C@@H](CCCCN)C(=O)N[C@@H](CCC(N)=O)C(=O)N[C@@H](CCSC)C(=O)N[C@@H](C)C(=O)N[C@H](C(=O)N[C@@H](CCCCN)C(=O)N[C@@H](CCCCN)C(=O)N[C@@H](Cc1ccc(O)cc1)C(=O)N[C@@H](CC(C)C)C(=O)N[C@@H](C)C(=O)N[C@@H](C)C(=O)N[C@H](C(=O)N[C@@H](CC(C)C)C(=O)NCC(=O)N[C@@H](CCCCN)C(=O)N[C@@H](CCCNC(=N)N)C(=O)N[C@@H](Cc1ccc(O)cc1)C(=O)N[C@@H](CCCCN)C(=O)N[C@@H](CCC(N)=O)C(=O)N[C@@H](CCCNC(=N)N)C(=O)N[C@H](C(=O)N[C@@H](CCCCN)C(=O)N[C@@H](CC(N)=O)C(=O)N[C@@H](CCCCN)C(N)=O)C(C)C)C(C)C)C(C)C)[C@@H](C)O | 8.54 | 107 |  |
| CC[C@H](C)[C@H](NC(=O)CNC(=O)[C@H](CC(=O)O)NC(=O)[C@H](CO)N(C)C(=O)[C@@H](N)Cc1cnc[nH]1)C(=O)N[C@@H](Cc1ccccc1)C(=O)N[C@H](C(=O)N[C@@H](CC(=O)O)C(=O)N[C@@H](CO)C(=O)N[C@@H](Cc1ccc(O)cc1)C(=O)N[C@@H](CO)C(=O)N[C@@H](CCCNC(=N)N)C(=O)N[C@@H](Cc1ccc(O)cc1)C(=O)N[C@@H](CCCNC(=N)N)C(=O)N[C@@H](CCCCN)C(=O)N[C@@H](CCC(N)=O)C(=O)N[C@@H](CCSC)C(=O)N[C@@H](C)C(=O)N[C@H](C(=O)N[C@@H](CCCCN)C(=O)N[C@@H](CCCCN)C(=O)N[C@@H](Cc1ccc(O)cc1)C(=O)N[C@@H](CC(C)C)C(=O)N[C@@H](C)C(=O)N[C@@H](C)C(=O)N[C@H](C(=O)N[C@@H](CC(C)C)C(N)=O)C(C)C)C(C)C)[C@@H](C)O | 7.31 | 93 |  |
